Rows were chosen to be rich in hits. Some 2.3% of all compounds tested hit in one or more screens of this group.
TRPC4 block = TRPC4 (mouse) channel inhibition; Q9QUQ5; HEK293 TRPC4beta/mu-opioid, DAMGO-evoked Fluo4 calcium flux; active compounds read low; B-score at 10 µM; actives 0.39% (n = 300,000); AID 2247;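 active = B-score over 3 SD under the library average, no early fluorescence shift, positive overall ratio signal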
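Signal: kinetic Fluo4 fluorescence imaging of calcium influx. Material: stable TRPC4beta/mu-opioid receptor HEK293 cells. Probe or stimulus: DAMGO in two steps, submaximal then maximal.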
FID counter = displaces DNA intercalator in HCV helicase counter-screen; actives 0.17% (n = 290,000); DNA fluorescent intercalator displacement, fluorescence; AID 1845; inhibition, % at 7.9 µM; in the data active = inhibition above about 37%;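 also: higher means more ethidium bromide displaced from hairpin DNA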
TRPC4 potent = TRPC4 (mouse) allosteric potentiation | Q9QUQ5 | HEK293 TRPC4beta/mu-opioid, DAMGO EC20, Fluo-4 Ca2+ flux; active compounds read high | B-score at 10 µM | actives 0.42% (n = 310,000) | AID 2227;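 active = B-score of calcium response area above 5 SD of library B-scores, with initial fluorescence ratio within 5 SD of library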
TRPC6 activator = mouse TRPC6 channel activation. Q61143. actives 0.13% (n = 310,000). B-score at 10 µM. HEK293-TRPC6 membrane potential dye fluorescence; active compounds read high;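 active = B-score of the integrated fluorescence ratio above library mean plus 3 SD, and starting fluorescence ratio within library mean plus 5 SD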;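 also: higher score means more depolarization so channel activation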
Target sequence (Q61143 whole entry, looked up): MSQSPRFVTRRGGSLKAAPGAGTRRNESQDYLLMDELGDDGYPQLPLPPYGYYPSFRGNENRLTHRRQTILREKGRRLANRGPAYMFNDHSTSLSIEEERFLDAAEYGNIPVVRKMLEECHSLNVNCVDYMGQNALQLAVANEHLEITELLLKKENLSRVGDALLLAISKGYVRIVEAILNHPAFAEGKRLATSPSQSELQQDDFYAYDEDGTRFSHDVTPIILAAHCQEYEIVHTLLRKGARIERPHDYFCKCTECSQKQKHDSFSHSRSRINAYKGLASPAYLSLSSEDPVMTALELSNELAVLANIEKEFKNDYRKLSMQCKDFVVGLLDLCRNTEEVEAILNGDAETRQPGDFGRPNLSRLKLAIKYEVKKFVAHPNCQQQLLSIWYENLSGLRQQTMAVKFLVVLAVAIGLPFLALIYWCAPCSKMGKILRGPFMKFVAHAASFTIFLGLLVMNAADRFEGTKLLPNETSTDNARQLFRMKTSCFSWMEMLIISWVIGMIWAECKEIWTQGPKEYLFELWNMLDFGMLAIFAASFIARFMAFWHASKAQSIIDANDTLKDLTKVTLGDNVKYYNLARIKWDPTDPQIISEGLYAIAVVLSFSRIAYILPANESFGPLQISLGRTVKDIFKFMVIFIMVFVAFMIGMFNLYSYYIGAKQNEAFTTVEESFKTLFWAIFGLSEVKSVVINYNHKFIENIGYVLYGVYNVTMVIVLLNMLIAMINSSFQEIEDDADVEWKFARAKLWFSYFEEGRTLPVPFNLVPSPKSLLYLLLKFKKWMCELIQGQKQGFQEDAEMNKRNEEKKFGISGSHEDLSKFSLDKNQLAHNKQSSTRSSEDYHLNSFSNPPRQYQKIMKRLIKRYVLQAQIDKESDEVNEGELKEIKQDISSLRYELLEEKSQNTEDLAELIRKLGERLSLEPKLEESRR
TRPC6 inhibitor = mouse TRPC6 channel inhibition. Q61143. HEK293-TRPC6, membrane potential dye, ACh-evoked depolarization; active compounds read low. B-score at 10 µM. actives 1.1% (n = 310,000);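 active = B-score under library mean minus 3 SD, initial fluorescence not abnormally high, positive integrated signal ratio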;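 also: B-score derived from integrated fluorescence ratio over the kinetic read; more negative B-score means stronger inhibition of depolarization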
TRPC4 act = activators of mouse TRPC4 channel; Q9QUQ5; HEK293 TRPC4beta/mu-opioid, Fluo4 calcium fluorescence; active compounds read high; B-score at 10 µM; actives 0.49% (n = 310,000); AID 2237;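 active = B-score above 5 SD of library B-scores, and initial fluorescence ratio not above library mean plus 5 SD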;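 also: positive B-score marks a calcium rise read as TRPC4 activation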
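Material: TRPC4beta and mu-opioid receptor HEK293 stable cells | Incubation: 45 min room-temperature Fluo4 loading, 110 s read | Detection: Kinetic Fluo4 calcium fluorescence | Measure: Integrated baseline-normalised fluorescence ratio, converted to per-well B score | Benchmarks: Low control buffer alone, high control maximal DAMGO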
Each line names hits and unclear results; the compound was inactive in the other large screens.

O=C(/C(=C\c1ccccc1)c1nc2ccccc2[nH]1)c1ccc(Cl)cc1	none
NC(N)=NCCCC(NC(=O)c1ccccc1)C(=O)Nc1ccc([N+](=O)[O-])cc1 (configuration not stated)	TRPC4 act 123 (no result: FID counter)
CC(COc1ccccc1)N1CCC(CO)(Cc2ccccc2)CC1 (configuration not stated)	TRPC4 block -9
Cc1nc2c(C(=O)N3CCN(C)CC3)cnn2c(C)c1Cc1ccc(Cl)cc1	none
COc1ccc(OC)c(S(=O)(=O)Nc2ccc3c(c2)N(C(C)=O)CCC3)c1	TRPC4 potent 14 (no result: FID counter)
CCCCC(=O)N1CCN(c2nc3ccc(OCC)cc3s2)CC1	none
Cc1cc(C)c2nc(C)cc(N/N=C/c3ccc(O)cc3)c2c1	TRPC4 block -6, FID counter 48
C#CCOCCOCCOCCNc1nc(N2CCN(C(=O)[C@H](CCCCN)n3cc([C@@H](N)CO)nn3)CC2)nc(N2CCN(C(=O)[C@H](Cc3cc4ccccc4[nH]3)n3cc([C@@H](N)Cc4ccc(O)cc4)nn3)CC2)n1	FID counter 54.7
COc1ccc2oc(C(=O)NCC(c3ccco3)N(C)C)c(C)c2c1 (configuration not stated)	none (no result: FID counter)
COc1cc(C(O)c2nc3ccccc3n2C(C)C)cc(OC)c1OC (configuration not stated)	FID counter 53
Nc1nc(Cl)nc2c1ncn2[C@@H]1O[C@H](CO)[C@@H](O)[C@H]1O	TRPC4 act 50
Cn1nccc1C(=O)N1CCC(Cc2ccccc2)CC1	none
CN(Cc1cccc(Cl)c1Cl)C(=O)c1cccc(S(=O)(=O)N2CCN(Cc3ccccc3)CC2)c1	none
CC(NC(=O)c1ccccc1)c1nnc(SCC(=O)NC2CCCC2)n1C (configuration not stated)	none
CC(C)(c1ccccc1)c1ccc(OCC(O)CN2CCCC2)cc1 (configuration not stated)	none
COc1ccc(CNC(=O)CSc2nccn(-c3ccc(F)c(F)c3)c2=O)cc1	none (no result: FID counter)
CCc1ccc(S(=O)(=O)/N=C2\C=C(Nc3cccc(C(=O)O)c3)C(=O)c3ccccc32)cc1	TRPC4 block -8
COc1ccc(-c2cc(C(=O)NCCCN3CCOCC3)c3cc(C(C)C)ccc3n2)cc1	FID counter 37
C/C(=N\Nc1cc(C(F)(F)F)ccc1Cl)c1ccncc1	none
Cc1ccc(Nc2c(-c3ccccc3O)nc3ncccn23)cc1	none
COCCCN1C(=O)c2[nH]nc(-c3ccccc3O)c2C1c1ccc(Cl)cc1 (configuration not stated)	TRPC4 potent 13
CN(C(=O)c1ccc2c(c1)OCO2)C1CCS(=O)(=O)C1 (configuration not stated)	none (no result: FID counter)
O=[N+]([O-])c1cccc(N(CC(O)CN2CCCC2)S(=O)(=O)c2ccccc2)c1 (configuration not stated)	TRPC4 block -8
O=[N+]([O-])c1cc(CSC2=NCCN2)ccc1O	none
COc1ccccc1C1/C(=C(\O)c2ccc3c(c2)OCCO3)C(=O)C(=O)N1Cc1cccnc1 (configuration not stated)	TRPC4 block -6
C=CCNC(=O)CSc1nc2ccccc2c(=O)n1CCc1ccc(OC)c(OC)c1	none
COc1cc(/C=C(/C#N)C(=O)c2c(C)[nH]c3ccccc23)ccc1OCC#N	TRPC4 potent 10
Cc1ccnc(NC(=O)c2ccc(S(=O)(=O)NCc3ccco3)cc2)c1	none (no result: FID counter)
CCCCn1c(N)c(N(CC)C(=O)c2cc(CC)c(C)s2)c(=O)[nH]c1=O	none (no result: FID counter)
Cc1cc(C(C)(C)C)c(O)c(C(C)(C)C)c1	none
CCOc1ccc(NCc2cccn2-c2nnc(N3CCC(C(=O)NCCCN4CC(C)CC(C)C4)CC3)s2)cc1 (configuration not stated)	FID counter 38
Cc1cc(OCCCCCn2ccnc2)cc(C)c1Cl	TRPC4 act 75
COc1ccc(OC)c(S(=O)(=O)N2CCC(NC(=O)c3ccccc3)CC2)c1	none
CCCCN(C(=O)CSCC(=O)Nc1ccc(C)cc1)c1c(N)n(Cc2ccccc2)c(=O)[nH]c1=O	none (no result: FID counter)
O=C(Nc1c2ccccc2nc2ccccc12)C(Cl)(Cl)Cl	FID counter 37.6
c1ccc(Nc2ccccc2Nc2ccccn2)nc1	none
CC(=O)OCCCN(C)CC/C=C1/c2ccccc2CSc2ccccc21	none (no result: FID counter)
CCOc1ccc2nc(SCC(=O)NCc3ccccc3OC)[nH]c2c1	none
COc1ccc(NC(=O)CSc2nnnn2-c2ccccc2F)cc1	none
CNCC(=O)N1CCN(c2ncc(C(F)(F)F)cc2Cl)CC1	TRPC4 act 189
Cc1oc(-c2cccc(Cl)c2)nc1CN1CCC(C(=O)N2CCN(c3ccccc3F)CC2)CC1	none
CC(=O)c1ccc(OCC(O)CN2CCN(S(=O)(=O)c3c(C)cc(C)cc3C)CC2)cc1 (configuration not stated)	TRPC4 potent 22
CS(=O)(=O)N(CC(=O)N1CCCCCC1)c1cc(Cl)ccc1Cl	none
CCC1CCCCN1S(=O)(=O)c1ccc(C(=O)N(CCCN(C)C)c2nc3cc4c(cc3s2)OCO4)cc1 (configuration not stated)	FID counter 38.8, TRPC4 act 130
CCOc1ccc(NC(=O)c2c(NC(=O)CN3CCCC3)sc3c2CCC3)cc1	none
CC(C(=O)Nc1ccc(F)c(F)c1F)N(C)Cc1cccs1 (configuration not stated)	none
C/C=C(\C)CN1CCC(n2nccc2NC(=O)CCc2ccccc2)CC1	TRPC4 block -6, TRPC4 act 46
O=C(NC(=S)Nc1ccccc1Br)C1CCC1	none
O=C(CN1CCN(S(=O)(=O)c2ccc(Br)cc2)CC1)N/N=C/c1ccncc1	TRPC4 potent 15
CCCCN(CC)CCCNC(=O)c1ccc2c(c1)N(CC)C(=O)c1ccccc1S2(=O)=O	TRPC4 potent 14
O=[N+]([O-])c1cccc(/C=N/Nc2nc(NCc3ccccc3)nc(N3CCOCC3)n2)c1O	TRPC4 act 53
CN(C)CCCN(C(=O)c1ccc(S(=O)(=O)N2CCc3ccccc3C2)cc1)c1nc2c(F)cc(F)cc2s1	TRPC4 act 58 (no result: FID counter)
COc1ccc(CC2(CO)CCN(C/C=C/c3ccccc3OC)CC2)cc1	TRPC4 block -6
CCOC(=O)c1ccc(NC(=O)Oc2ccccc2)cc1	none
CCOC(=O)C1(CC2CC2)CCN(Cc2ccc(O)c(Cl)c2)CC1	TRPC4 block -7, TRPC4 act 75
O=[N+]([O-])c1ccc(C2CN=C(Nc3ccccc3)S2)cc1 (configuration not stated)	none
Cc1cc(N/N=C/c2ccc(O)cc2)c2cccc(C)c2n1	none
Clc1ccc(OCCNCCc2ccccc2)cc1	TRPC4 act 98
CCCN(CCC)CCNC(=O)c1cc2c(-c3ccc(Cl)cc3)nn(C)c2s1	TRPC4 act 47
Cc1ccc2nc(N(CCCN(C)C)C(=O)c3ccc(S(=O)(=O)N4CCCCCC4)cc3)sc2c1	TRPC4 potent 14, TRPC4 act 43
Cc1ccccc1C(=O)NNC(=S)NC(=O)COc1ccccc1	TRPC4 act 177
Cn1c(=O)cc(OCCCC(=O)NCCN2CCN(c3ccccc3F)CC2)c2ccccc21	none
